# Molecular target: Cysteinyl leukotriene receptor 1 (Cavia porcellus)
# Experiment: Displacement of [3H]LTD4 from Cysteinyl leukotriene D4 receptor in guinea pig lung membranes
# Conditions: not given
row,SMILES,Kd
1,O=C(O)c1cccc(C(=O)/C=C/c2ccc(/C=C/c3ccc4ccccc4n3)cc2)c1O,200 nM
2,O=C(O)c1ccc(O)c(C(=O)/C=C/c2ccc3ccccc3n2)c1,11100 nM
3,CCOCCn1c(COc2ccc(/C=C/C(=O)c3ccc(C(=O)O)cc3O)cc2)nc2ccccc21,62400 nM
4,CCOCCn1c(COc2ccc(/C=C/C(=O)c3cc(-c4nn[nH]n4)ccc3O)cc2)nc2ccccc21,527 nM
5,COc1ccc(C(=O)O)cc1C(=O)/C=C/c1ccc(OCc2ccc3ccccc3n2)cc1,188 nM
6,CCOCCn1c(COc2cccc(/C=C/C(=O)c3cc(Cl)cc(C(=O)O)c3O)c2)nc2ccccc21,10500 nM
7,O=C(/C=C/c1cccc(OCc2ccc3ccccc3n2)c1)c1cc(-c2nn[nH]n2)ccc1O,209 nM
8,O=C(O)c1cc(Br)cc(C(=O)/C=C/c2cccc(OCc3ccc4ccccc4n3)c2)c1O,205 nM
9,O=C(/C=C/c1cccc(/C=C/c2ccc3ccccc3n2)c1)c1cc(-c2nn[nH]n2)ccc1O,21 nM
10,COC(=O)c1ccc(OC)c(C(=O)/C=C/c2ccc(OCc3ccc4ccccc4n3)cc2)c1,357 nM
11,O=C(O)c1cc(Br)cc(C(=O)/C=C/c2ccc(OCc3ccc4ccccc4n3)cc2)c1O,2100 nM
12,O=C(/C=C/c1ccc(OCc2nccs2)cc1)c1cc(-c2nn[nH]n2)ccc1O,233 nM
13,O=C(/C=C/c1ccc(OCc2ccc3ccc(Cl)cc3n2)cc1)c1cc(-c2nn[nH]n2)ccc1O,196 nM
14,CC(C)(C)c1cc(C(=O)O)c(O)c(C(=O)/C=C/c2cccc(/C=C/c3ccc4ccccc4n3)c2)c1,208 nM
15,O=C(O)c1cc(F)cc(C(=O)/C=C/c2ccc(OCc3ccc4ccccc4n3)cc2)c1O,396 nM
16,N#Cc1cc(Cl)cc(C(=O)/C=C/c2cccc(/C=C/c3ccc4ccccc4n3)c2)c1O,449 nM

row,SMILES,Kd
1,O=C(/C=C/c1ccc(/C=C/c2ccc3ccc(Cl)cc3n2)cc1)c1cc(-c2nn[nH]n2)ccc1O,239 nM
2,O=C(O)c1cc(Cl)cc(C(=O)/C=C/c2ccc(OCc3ccc4ccccc4n3)cc2)c1O,732 nM
3,O=C(O)c1ccc(O)c(C(=O)/C=C/c2ccc(/C=C/c3ccc4ccccc4n3)cc2)c1,585 nM
4,O=C(O)c1ccc(C(=O)/C=C/c2ccc(OCc3ccc4ccccc4n3)cc2)c(O)c1,1210 nM
5,O=C(O)c1cccc(C(=O)/C=C/c2ccc(OCc3ccc4ccccc4n3)cc2)c1O,307 nM
6,O=C(O)c1cccc(C(=O)/C=C/c2cccc(/C=C/c3ccc4ccccc4n3)c2)c1O,26 nM
7,O=C(O)COc1ccc(C(=O)/C=C/c2cccc(/C=C/c3ccc4ccccc4n3)c2)c(O)c1,204 nM
8,N#Cc1ccc(O)c(C(=O)/C=C/c2ccc(OCc3ccc4ccccc4n3)cc2)c1,4310 nM
9,O=C(/C=C/c1cccc(OCc2ccc3ccccc3c2)c1)c1cc(-c2nn[nH]n2)ccc1O,19200 nM
10,CCOCCn1c(COc2cccc(/C=C/C(=O)c3cc(-c4nn[nH]n4)ccc3O)c2)nc2ccccc21,8850 nM
11,O=C(O)c1cc(Br)cc2c(=O)cc(-c3ccc4ccccc4n3)oc12,14800 nM
12,O=C(O)c1cc(F)cc(C(=O)/C=C/c2cccc(/C=C/c3ccc4ccccc4n3)c2)c1O,140 nM
13,O=C(O)c1ccc(C(=O)/C=C/c2cccc(OCc3ccc4ccccc4n3)c2)c(O)c1,928 nM
14,O=C(/C=C/c1cccc(/C=C/c2ccc3ccccc3n2)c1)c1cc(Cl)cc(-c2nn[nH]n2)c1O,828 nM
15,O=C(O)COc1ccc(O)c(C(=O)/C=C/c2cccc(/C=C/c3ccc4ccccc4n3)c2)c1,175 nM

# Test system: Cavia porcellus
# Experiment: Inhibition of LTD4 induced increase of vascular permeability after injection of 10 ng/site at […] intraperitoneally
# Format: functional
# Conditions: not given
row,SMILES,Inhibition
1,O=C(Nc1cccc2c(=O)cc(-c3nnn[nH]3)oc12)c1ccc(OCCCCc2ccccc2)cc1,100%

# Species: Cavia porcellus
# Experiment: Inhibition of ovalbumin-induced contraction (10 ng/mL) of guinea pig trachea at 10 uM
# Format: functional
# Conditions: not given
# In short: (§1)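 Ovalbumin-sensitized male Hartley guinea pigs (2 mg ip, ≥2 weeks prior). Tracheal ring strips in Krebs with 3 µM indomethacin, 37 °C, 95% O2/5% CO2, 0.5 g tension, 60 min equilibration. Drug 10 µM preincubated 30 min, then ovalbumin challenge for 20–60 min, followed by 10 µM carbachol. Antigen response expressed as percent of the carbachol contraction.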
row,SMILES,Inhibition
1,CCCc1c(OCC(O)COc2ccc3c(=O)cc(C(=O)O)oc3c2CCC)ccc(C(C)=O)c1O (stereo not given) [FPL-55712],38%
2,O=C(/C=C/c1cccc(/C=C/c2ccc3ccccc3n2)c1)c1cc(OCc2nn[nH]n2)ccc1O,0%

# Test system: Cavia porcellus
# Experiment: Inhibition of LTD4 induced increase of vascular permeability after injection of 10 ng/site at 10 mg/kg intraperitoneally
# Format: functional
# Conditions: ip, route intraperitoneal
# In short: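 Male Hartley guinea pigs (~300 g), fasted 24 h with water available, dosed ip at 10 mg/kg in 0.5% carboxymethylcellulose or saline. One hour later Evans blue 50 mg/kg iv, then LTD4 intradermally on the back. Dorsal skin removed 30 min later, dye extracted and quantified. Reported as percent inhibition versus control.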
row,SMILES,inhibition in vivo at 10 mg/kg
1,O=C(O)c1cc(Cl)cc(C(=O)/C=C/c2cccc(/C=C/c3ccc4ccccc4n3)c2)c1O,< 10%
2,O=C(/C=C/c1ccc(OCc2ccc3ccccc3n2)cc1)c1cc(-c2nn[nH]n2)ccc1O,72%
3,O=C(O)c1cccc(C(=O)/C=C/c2cccc(/C=C/c3ccc4ccccc4n3)c2)c1O,< 10%

# Species: Cavia porcellus
# Experiment: Inhibition of LTD4 induced contraction of guinea pig ileum
# Format: functional
# Conditions: not given
# In short: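 Male guinea pig ileum segments (2 cm), 20 mL organ bath, Tyrode's with atropine and pyrilamine (10⁻⁶ M each), 29 °C, 95% O2/5% CO2, 1.0 g resting tension, isotonic recording. Compounds in DMSO (10⁻⁵ to 3 × 10⁻⁹ M) preincubated 30 min; indomethacin 10⁻⁶ M added 10 min before 10⁻⁸ M LTD4. IC50 from percent inhibition across concentrations.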
row,SMILES,IC50
1,O=C(O)c1cc(Cl)cc(C(=O)/C=C/c2cccc(/C=C/c3ccc4ccccc4n3)c2)c1O,360 nM
2,O=C(/C=C/c1cccc(/C=C/c2ccc3ccccc3n2)c1)c1cc(OCc2nn[nH]n2)ccc1O,23 nM
3,O=C(/C=C/c1cccc(/C=C/c2ccc3ccccc3n2)c1)c1cc(-c2nn[nH]n2)ccc1O,46 nM
4,Cn1c(COc2ccc(/C=C/C(=O)c3cc(-c4nn[nH]n4)ccc3O)cc2)nc2ccccc21,190 nM
5,O=C(/C=C/c1ccc(OCc2ccc3ccccc3n2)cc1)c1cc(-c2nn[nH]n2)ccc1O,240 nM
6,O=C(O)c1cccc(C(=O)/C=C/c2cccc(/C=C/c3ccc4ccccc4n3)c2)c1O,52 nM

# Species: Cavia porcellus
# Experiment: Inhibition of ovalbumin-induced contraction (10 ng/mL) of guinea pig trachea at 10 uM.
# Format: functional
# Conditions: not given
# In short: as §1
row,SMILES,Inhibition
1,O=C(Nc1cccc2c(=O)cc(-c3nnn[nH]3)oc12)c1ccc(OCCCCc2ccccc2)cc1,80%
2,O=C(/C=C/c1ccc(OCc2ccc3ccccc3n2)cc1)c1cc(-c2nn[nH]n2)ccc1O,52%
3,O=C(O)c1cccc(C(=O)/C=C/c2cccc(/C=C/c3ccc4ccccc4n3)c2)c1O,0%

# Molecular target: T1, Cysteinyl leukotriene receptor 1 (Cavia porcellus) (UniProt Q2NNR5)
# T1 sequence (whole entry): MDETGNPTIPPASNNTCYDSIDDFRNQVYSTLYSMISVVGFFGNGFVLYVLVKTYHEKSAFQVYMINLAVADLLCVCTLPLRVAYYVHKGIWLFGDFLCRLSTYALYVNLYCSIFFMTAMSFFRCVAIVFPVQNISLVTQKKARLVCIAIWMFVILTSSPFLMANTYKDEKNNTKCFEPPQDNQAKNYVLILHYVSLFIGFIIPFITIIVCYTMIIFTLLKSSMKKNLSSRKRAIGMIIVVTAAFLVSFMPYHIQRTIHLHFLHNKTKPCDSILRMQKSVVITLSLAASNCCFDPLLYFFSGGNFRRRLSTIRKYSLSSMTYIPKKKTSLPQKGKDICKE
# Experiment: Percent inhibition against Cysteinyl leukotriene D4 receptor in guinea pig lung membranes using [3H]LTD4 4 at 10 e-5 M
# Format: cell membranes
# Conditions: Membrane
# In short: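 Same [3H]LTD4 (0.2 nM) filtration binding with guinea pig lung membranes, PIPES pH 7.5, 22 °C, 30 min. Percent inhibition = (maximum binding − counts at highest drug concentration) / maximum binding × 100.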
row,SMILES,inhibition
1,CCCCOc1ccc(C(=O)O)cc1C(=O)/C=C/c1ccc(OCc2ccc3ccccc3n2)cc1,42%
2,O=C(O)c1ccc(O)c(C(=O)/C=C/c2ccc(OCc3ccccc3)cc2)c1,23%
3,O=C(O)c1ccc(O)c(C(=O)/C=C/c2ccccc2OCc2ccccc2)c1,0%
4,O=C(/C=C/c1ccc(OCc2ccc3ccccc3c2)cc1)c1cc(-c2nn[nH]n2)ccc1O,4%
5,N#Cc1ccc(C(=O)/C=C/c2cccc(OCc3ccc4ccccc4n3)c2)cc1,7%
6,CCOC(=O)c1ccc(O)c(C(=O)/C=C/c2ccc(OCc3ccc4ccccc4n3)cc2)c1,16%
7,N#Cc1ccc(O)c(C(=O)/C=C/c2cccc(OCc3ccc4ccccc4n3)c2)c1,38%
8,O=C(O)c1ccc(O)c(C(=O)/C=C/c2ccccc2OCc2ccc3ccccc3n2)c1,18%
9,N#Cc1ccc(C(=O)/C=C/c2ccc(OCc3ccc4ccccc4n3)cc2)cc1,9%

# Source: ChEMBL document CHEMBL1129983, “Synthesis and structure-activity relationships of carboxylated chalcones: a novel series of CysLT1 (LTD4) receptor antagonists” (J Med Chem, 1997)
